Laboratory results taken from PubChem BioAssay.
Inconclusive results are not listed.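 The calls were made as follows, unless noted: active = cell viability at or below a set limit in both duplicate runs, the limit being the all-compound median minus 4 SD (cut at about 23% in these data, passing the limit was not always enough); inconclusive = no clear call, values can overlap the other calls; inactive = the rest.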

Assays:
[1] = OD615 S. cerevisiae growth inhibition, permissive medium, pilot counter-assay, permissive growth control for S. cerevisiae lifespan shortening project (AID 705;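 active = growth inhibition above 25% in both replicates, a cutoff set 3 SD above the mean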); conditions: OD615, 24 h, at 10 µM, hits give high values
Summary of the method: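 assay system = Saccharomyces cerevisiae strain carrying genetically modified DeaD replicative-lifespan system | technique = absorbance (optical density) at 615 nm | buffer or medium = permissive raffinose/galactose medium | timing = cells pre-grown 4 h, then 24 h compound exposure, 30 °C humidified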

[2] = Restrictive medium S. cerevisiae growth inhibition, OD615, pilot screen of yeast lifespan reduction project, restrictive growth control (AID 706;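 active = growth inhibition above a set limit, 3 SD over mean compound inhibition, in both replicates, cut at about 43% in these data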;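 also: modified DeaD lifespan yeast strain shifted to restrictive glucose medium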); conditions: OD615, 48 h, at 10 µM, hits give high values
Summary of the method: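 System: modified S. cerevisiae. Buffer or medium: CSMM-D glucose medium. Incubation: 4 h pre-growth plus 48 h compound exposure, 30 °C. Detection: absorbance (optical density) measured at 615 nm.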

[3] = viability gain of MRP-1-high H69AR cells under doxorubicin, pilot screen, MRP-1 activator project, CellTiter-Glo, duplicate (AID 807;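 active = viability increase at or above a cutoff of the median across tested compounds plus 3 SD, cut at about 8.5% in these data, passing the limit was not always enough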;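 also: compound pretreatment 18-22 h then 72 h combined with doxorubicin; 0% = doxorubicin alone and 100% = vehicle without doxorubicin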); conditions: H69AR viability with doxorubicin, CellTiter-Glo luminescence; at 10 µM; hits give high values
[4] = growth suppression of beta-catenin knockout HCT116, pilot screen, human colon tumor cells (AID 823); conditions: CellTiter-Glo, 60 h, at 10 µM, hits give low values;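 also: 0% = wells killed by 20 µM Hyamine and 100% = untreated DMSO cell wells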
[5] = growth suppression of PTEN-deleted HCT116, pilot screen, cell-based, HCT116 clonal line, CellTiter-Glo (AID 824;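 active = viability at or below 27.92% in each of two runs, the all-compound median minus 4 SD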;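 also: 0% = 20 µM Hyamine control and 100% = vehicle cell control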); conditions: 60 h, at 10 µM, hits give low values
[6] = inhibitors of the yeast RAM network, pilot screen, dse1pr::URA3 reporter, 5-FOA selection (AID 869;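 active = inhibition over a set limit, the all-compound mean plus 3 SD, in both replicate runs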;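 also: 0% = DMSO wells with no growth and 100% = 10 µM 1-NA-PP1 with full growth; RAM network block rescues cells from 5-FOA so hits raise OD615 growth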); conditions: S. cerevisiae dse1pr::URA3 5-FOA growth, OD615, 2 d; at 10 µM; hits give high values; strain carries analog-sensitive mutant Cbk1 kinase
[7] = RAM signaling pathway blockade in yeast – S. cerevisiae, Pdr1DBD-CYC8 efflux-inhibited sensitized strain, primary screen (AID 1298;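 active = RAM network inhibition above 8.4% in each of two replicates, 3 SD over the compound average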;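 also: 0% = DMSO untreated cells without growth and 100% = 10 µM 1-NA-PP1 full growth; higher means more yeast growth rescued from 5-FOA killing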); conditions: S. cerevisiae cbk1-as DSE1-URA3 strain, 5-FOA growth OD615, 2 d; at 50 µM; hits give high values

COC(=O)Cn1c(CCC(=O)O)ccc1-c1ccccc1
inactive: growth inhibition [1] -1.1% | growth inhibition [2] -4.95% | viability increase [3] -0.49% | viability [4] 102% | viability [5] 103% | inhibition [6] 0.12% | RAM network inhibition [7] 10.9%

CCOC(=O)CSCc1nc(-c2ccc(Cl)cc2)oc1C
inactive: growth inhibition [1] -11.6% | growth inhibition [2] -8.34% | viability increase [3] 1.98% | viability [4] 94.8% | viability [5] 89.8% | inhibition [6] 1.97% | RAM network inhibition [7] -1.32%

COc1cccc2cc3c(=O)n(-c4ccccc4)nc-3oc12
inactive: growth inhibition [1] -29.6% | growth inhibition [2] -20.8% | viability increase [3] -7.1% | viability [4] 97.2% | viability [5] 92.1% | inhibition [6] 2.73% | RAM network inhibition [7] 3.19%

O=C(COC(=O)c1ccc(Br)o1)Nc1nc2ccccc2s1
inactive: growth inhibition [1] -11.2% | growth inhibition [2] -4.01% | viability increase [3] -4.65% | viability [4] 90.5% | viability [5] 87.8% | inhibition [6] 0.75% | RAM network inhibition [7] 1.88%

CC(C)(C)NC(=O)Cn1c(=O)oc2cc(S(=O)(=O)N3CCc4ccccc43)ccc21
inactive: growth inhibition [1] 0.45% | growth inhibition [2] -12.1% | viability increase [3] -3.16% | viability [4] 90% | viability [5] 89.5% | inhibition [6] 0.05% | RAM network inhibition [7] 7.21%

Cc1sc2nc(SC(C)C)nc(N)c2c1C
inactive: growth inhibition [1] 6.53% | growth inhibition [2] 7.72% | viability increase [3] 0.28% | viability [4] 103% | viability [5] 104% | inhibition [6] 1.69% | RAM network inhibition [7] 4.8%

COc1cccc(C2NC(=O)NC(C)=C2C(=O)OCCSC)c1OC (stereo unspecified)
inactive: growth inhibition [1] -3.21% | growth inhibition [2] -16.4% | viability increase [3] -0.87% | viability [4] 93.7% | viability [5] 90.6% | inhibition [6] 1.07% | RAM network inhibition [7] 2.02%

O=C(NCc1ccccc1)c1ccc(/C=N/O)nc1
inactive: growth inhibition [1] -17.6% | growth inhibition [2] -5.67% | viability increase [3] -0.06% | viability [4] 98.2% | viability [5] 106% | inhibition [6] 2.25% | RAM network inhibition [7] 6.66%

COc1ccc(-c2ccc(=O)n(CC(=O)N3CCN(c4ccccc4OC)CC3)n2)cc1
inactive: growth inhibition [1] -4.48% | growth inhibition [2] 12% | viability increase [3] 2.33% | viability [4] 89.7% | viability [5] 92.9% | inhibition [6] 1.15% | RAM network inhibition [7] 7.61%

CCC(=O)NC(c1ccccc1)c1nc2ccccc2[nH]1 (stereo unspecified)
inactive: growth inhibition [1] -12.9% | growth inhibition [2] -14.2% | viability increase [3] -0.96% | viability [4] 100% | viability [5] 97.4% | inhibition [6] 1.48% | RAM network inhibition [7] 0.62%

COc1ccccc1NC(=O)C1=C(C)NC(=O)NC1c1ccccc1F (stereo unspecified)
inactive: growth inhibition [1] -7.88% | growth inhibition [2] -13.5% | viability increase [3] -0.75% | viability [4] 99.2% | viability [5] 107% | inhibition [6] 1.82% | RAM network inhibition [7] 2.41%

CN(C)C=NC(=O)/C(C#N)=C1\CCc2ccccc2N1
inactive: growth inhibition [1] -9.21% | growth inhibition [2] -2.15% | viability increase [3] -2.2% | viability [4] 95.2% | viability [5] 92.5% | inhibition [6] 0.705% | RAM network inhibition [7] 6.77%

CCOc1ccc2nc(N3CCCC(C(=O)N4CCN(CC)CC4)C3)sc2c1 (stereo unspecified)
inactive: growth inhibition [1] -4.44% | growth inhibition [2] -8.34% | viability increase [3] 0.55% | viability [4] 102% | viability [5] 96.2% | inhibition [6] 0.775% | RAM network inhibition [7] 2.01%

Cc1cc(NC(=O)Nc2cccc3ccccc23)no1
inactive: growth inhibition [1] -3.55% | growth inhibition [2] 1.52% | viability increase [3] -4% | viability [4] 95.3% | viability [5] 89.1% | inhibition [6] -0.175% | RAM network inhibition [7] 5.09%

CN1CCN(C(=O)c2ccc3c(c2)N(Cc2cccc(Cl)c2)C(=O)c2ccccc2S3=O)CC1 (stereo unspecified)
inactive: growth inhibition [1] -4.92% | growth inhibition [2] -10.7% | viability increase [3] -3.66% | viability [4] 102% | viability [5] 99.1% | inhibition [6] 0.63% | RAM network inhibition [7] 6.41%

Cc1cccc(N(C(=O)Nc2ccccc2)C2=NCC(C)S2)c1 (stereo unspecified)
inactive: growth inhibition [1] -14.6% | growth inhibition [2] -6.9% | viability increase [3] 0.22% | viability [4] 103% | viability [5] 94.4% | inhibition [6] -0.8% | RAM network inhibition [7] 2.52%

Cc1ccc(-n2ncc3c(=O)[nH]c(SCC(=O)N4CCC(C)CC4)nc32)cc1C
inactive: growth inhibition [1] -0.265% | growth inhibition [2] -3.58% | viability increase [3] -5.08% | viability [4] 89% | viability [5] 85.3% | inhibition [6] 1.89% | RAM network inhibition [7] 2.86%

C=CCNC(=O)C1CCN(S(=O)(=O)c2ccc(Br)cc2)CC1
inactive: growth inhibition [1] -8.89% | growth inhibition [2] -18% | viability increase [3] -2.46% | viability [4] 48.1% | viability [5] 48.1% | inhibition [6] 0.52% | RAM network inhibition [7] 1.76%
